For one compound, inhibition and Activity results are on record in ChEMBL document CHEMBL4145607, “Tamarixetin Exhibits Anti-inflammatory Activity and Prevents Bacterial Sepsis by Increasing IL-10 Production” (J Nat Prod, 2018).

For experiment [1], the system named is BMDC. As to the kind of experiment: Inhibition of Escherichia coli DH5alpha infection-induced immune response in C57BL/6 mouse BMDC assessed as reduction in IL-12p70 secretion at 25 uM pretreated for 30 mins followed by Escherichia coli DH5alpha infection for 6 hrs by ELISA. The experiment is classed as functional, cell-based. The gist of the method:
(§1)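 C57BL/6 BMDCs received 25 μM compound and E. coli DH5α, 3 × 10^6 CFU·mL−1. Schedules were: compound 30 min before a 6 h infection; co-addition for 6 h; or compound for 30, 60, 90 or 120 min plus 6 h infection. Supernatant TNF-α, IL-6, IL-10 and IL-12p70 were measured by ELISA. At least three experiments in triplicate.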

The target in experiment [2] is T1, Toll-like receptor 4 (Mus musculus) (UniProt Q9QUK6).
T1 sequence (whole entry): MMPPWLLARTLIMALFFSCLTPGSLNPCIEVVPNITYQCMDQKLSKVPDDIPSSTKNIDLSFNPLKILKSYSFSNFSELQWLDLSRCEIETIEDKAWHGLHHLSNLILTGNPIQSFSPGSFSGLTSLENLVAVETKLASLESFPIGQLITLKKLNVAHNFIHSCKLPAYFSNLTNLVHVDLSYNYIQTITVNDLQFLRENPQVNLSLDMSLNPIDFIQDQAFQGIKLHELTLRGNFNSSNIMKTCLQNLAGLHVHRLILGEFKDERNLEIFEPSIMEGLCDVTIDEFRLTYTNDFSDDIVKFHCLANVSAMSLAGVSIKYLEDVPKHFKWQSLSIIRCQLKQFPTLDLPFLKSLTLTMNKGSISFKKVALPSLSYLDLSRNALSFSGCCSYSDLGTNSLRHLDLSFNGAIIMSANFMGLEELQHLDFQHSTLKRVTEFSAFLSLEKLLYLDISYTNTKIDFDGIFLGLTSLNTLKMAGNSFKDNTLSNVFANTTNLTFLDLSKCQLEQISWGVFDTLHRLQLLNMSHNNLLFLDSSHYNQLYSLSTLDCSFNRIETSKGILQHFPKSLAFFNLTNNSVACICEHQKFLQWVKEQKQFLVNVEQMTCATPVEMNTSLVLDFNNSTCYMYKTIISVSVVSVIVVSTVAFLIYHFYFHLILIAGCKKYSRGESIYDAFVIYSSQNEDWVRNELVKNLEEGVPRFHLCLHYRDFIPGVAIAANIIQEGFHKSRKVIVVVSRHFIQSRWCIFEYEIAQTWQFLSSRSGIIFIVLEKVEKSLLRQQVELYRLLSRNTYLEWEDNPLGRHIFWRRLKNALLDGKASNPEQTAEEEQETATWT
Nature of the experiment: Inhibition of LPS-induced TLR4 activation in C57BL/6 mouse BMDC assessed as reduction in ERK phosphorylation at 25 uM pretreated for 30 mins followed by LPS-challenge measured after 15 to 90 mins by Western blot analysis. The experiment is classed as cell-based. The procedure, abridged:
(§2)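 BMDCs were pretreated 30 min with 25 μM compound, then stimulated with LPS 50 ng·mL−1 for the indicated times. Lysates (25 μg protein) were run on 10% SDS-PAGE and immunoblotted for phospho/total ERK, JNK, p38 and Akt, plus COX-2, IκBα and α-tubulin, with ECL detection. Representative of three experiments.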
In general terms: Immunoblotting shows a protein as a band on a membrane.

For experiment [3], the system named is Mus musculus. Nature of the experiment: Antiseptic activity in Balb/c mouse model of Escherichia coli K1 infection-induced sepsis assessed as reduction in serum AST level at 1 mg/kg, ip pretreated for 1 hr followed by Escherichia coli K1 infection measured after 2 hrs by ELISA. The experiment is classed as functional, organism-based. For orientation: In an ELISA, binding on a coated surface is turned into a signal by an enzyme label.

Experiment [4] concerns BMDC. As to the kind of experiment: Inhibition of Escherichia coli DH5alpha infection-induced immune response in C57BL/6 mouse BMDC assessed as increase in IL10 secretion at 25 uM pretreated for 30 mins followed by Escherichia coli DH5alpha infection for 6 hrs by ELISA. The experiment is classed as functional, cell-based. The gist of the method:
as §1

In experiment [5] the test system is BMDC. Nature of the experiment: Inhibition of LPS-induced immune response in C57BL/6 mouse BMDC assessed as increase in IL10 secretion at 25 uM treated 6 hrs post LPS-challenge measured after 60 to 120 mins by ELISA. The experiment is classed as functional, cell-based. The gist of the method: (§3)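 Bone marrow DCs from 6-week-old female C57BL/6 mice, RBC-lysed, cultured in RPMI-1640/10% FBS with 10 ng/mL rmGM-CSF, 37 °C, 5% CO2. Cells given LPS 50 ng/mL for 6 h, then 25 μM compound added for 30, 60, 90 or 120 min. Supernatant TNF-α, IL-6, IL-10, IL-12p70 measured by sandwich ELISA. Mean ± SEM, compared with LPS-only DCs.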

Experiment [6] relates to BMDC. Nature of the experiment: Inhibition of LPS-induced immune response in C57BL/6 mouse BMDC assessed as reduction in TNFalpha secretion at 25 uM treated 6 hrs post LPS-challenge measured after 60 to 120 mins by ELISA. The experiment is classed as functional, cell-based. The gist of the method: as §3
The test system of experiment [7] is Mus musculus. Nature of the experiment: Antiseptic activity in Balb/c mouse model of Escherichia coli K1 infection-induced sepsis assessed as reduction in bacterial count in liver at 1 mg/kg, ip pretreated for 1 hr followed by Escherichia coli K1 infection measured after 12 hrs. The experiment is classed as functional, organism-based. The gist of the method: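 Pretreatment was 1 mg·kg−1 i.p. 1 h before i.p. E. coli K1 (1 × 10^6 CFU per mouse) in BALB/c mice. At 12 h, lungs, liver and kidneys were homogenized in PBS and diluted 1:1000. 10 μL was plated on LB agar, incubated 24 h at 37 °C, and colonies counted.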

In experiment [8] the test system is Mus musculus. As to the kind of experiment: Antiinflammatory activity in Balb/c mouse model of LPS-induced endotoxemia assessed as reduction in serum AST level at 1 mg/kg, ip pretreated for 1 hr followed by LPS-challenge measured after 12 hrs by ELISA. The experiment is classed as functional, organism-based. The procedure, abridged:
(§4)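 In BALB/c mice, 1 mg·kg−1 i.p. was given 1 h before LPS 10 mg·kg−1 i.p. After 12 h, serum AST, ALT and BUN were measured by ELISA. Means ± SEM.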

Experiment [9] relates to Mus musculus. As to the kind of experiment: Antiinflammatory activity in Balb/c mouse model of LPS-induced endotoxemia assessed as reduction in serum ALT level at 1 mg/kg, ip pretreated for 1 hr followed by LPS-challenge measured after 12 hrs by ELISA. The experiment is classed as functional, organism-based. The procedure, abridged: as §4
Experiment [10] concerns Mus musculus. As to the kind of experiment: Antiinflammatory activity in Balb/c mouse model of LPS-induced endotoxemia assessed as increase in IL10 producing dendritic cells in splenocyte at 1 mg/kg, ip pretreated for 1 hr followed by LPS-challenge measured after 12 hrs by flow cytometric analysis. The experiment is classed as functional, organism-based. (In general: A flow cytometer gives signals particle by particle.)

Experiment [11] relates to BMDC. As to the kind of experiment: Inhibition of LPS-induced immune response in C57BL/6 mouse BMDC assessed as reduction in IL-6 secretion at 25 uM treated 6 hrs post LPS-challenge measured after 60 to 120 mins by ELISA. The experiment is classed as functional, cell-based. The gist of the method: as §3
For experiment [12], the target named is T1, Toll-like receptor 4 (Mus musculus). As to the kind of experiment: Inhibition of LPS-induced TLR4 activation in C57BL/6 mouse BMDC assessed as reduction in IkappaBalpha degradation at 25 uM pretreated for 30 mins followed by LPS-challenge measured after 15 to 90 mins by Western blot analysis. The experiment is classed as cell-based. The procedure, abridged:
as §2

Calls of active or inactive are those of the source. No cut-off for these calls is given here.

As for `COc1ccc(-c2oc3cc(O)cc(O)c3c(=O)c2O)cc1O` [TAMARIXETIN], the inhibition result (in the experiment with BMDC [1]; in the experiment with BMDC [4]; in [12]) was “Active” in each case. Moreover, the inhibition entry (in experiment [2]; in the experiment on BMDC [5]; with BMDC [6]; in the experiment with BMDC [11]) was “inactive” each time. The outcome in the experiment with Mus musculus [3], in the experiment with Mus musculus [7], with Mus musculus [8], in the experiment on Mus musculus [9] and in the experiment on Mus musculus [10] was Active.
